PMC4186986 (Acta Pharmacologica Sinica, 2014)

What was measured:
Type in all cases: cell-based
MCF-7 cells = test: MTT anti-proliferation assay, MCF-7; details: Homo sapiens, MCF7, 48 h, read-out: MCF-7 inhibition (%)
Summary of the method: (§1)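 MCF-7 or MDA-MB-231 cells seeded at 10^5 cells/mL in phenol red-free DMEM/F12 with 10% charcoal-stripped FBS. Exposed to test compound at 0.01–100 μmol/L for 48 h (37 °C, 5% CO2), then MTT (5 mg/mL stock) for 4 h. Formazan dissolved in DMSO; absorbance read at 570 nm. Inhibition taken relative to DMSO-treated cells set as 100% viability; single-point values at 100 μmol/L final.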

MDA-MB-231 cells = test: MTT anti-proliferation assay, MDA-MB-231; details: Homo sapiens, MDA-MB-231, 48 h, read-out: MDA-MB-231 inhibition (%)
Summary of the method: as §1

[1] = system: cyclin A, cyclin E, CDK2 in MDA-MB-231 cells; test: Western blot of cell cycle regulatory proteins; details: MDA-MB-231, 48 h; compounds together with 1 nmol/L E2
Summary of the method: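 MDA-MB-231 cells in DMEM/F12 with 10% charcoal-stripped FBS, seeded at 2×10^5 cells/well, treated 48 h with 1 nmol/L E2 plus test compound at several concentrations. Run on 12% SDS-PAGE, transferred to PVDF, probed overnight at 4 °C for cyclin A, cyclin E and CDK2, with ECL detection. GAPDH served as loading control; three independent experiments.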

CC/C(=C(\c1ccccc1)c1ccc(OCCN(C)C)cc1)c1ccccc1 [Tamoxifen]
inhibition at 100 µM (MCF-7 cells): 93.3% | inhibition at 100 µM (MDA-MB-231 cells): 80.5%

C[C@]12CC[C@@H]3c4ccc(O)cc4CC[C@H]3[C@@H]1CC[C@@H]2O [Estradiol, 17β-estrodial]
expression level of CDK2 [1]: increased the expression | expression level of cyclin A [1]: increased the expression | expression level of cyclin E [1]: increased the expression
